Results as given in ChEMBL document CHEMBL1681697, “Simple phosphonic inhibitors of human neutrophil elastase” (Bioorg Med Chem Lett, 2011).
Converted amounts (≈) assume the structure as drawn.

Key:
[1] = biological target: T1, Neutrophil elastase (Homo sapiens) (UniProt P08246); experiment: Inhibition of human neutrophil elastase at 5 uM after 15 mins
T1 sequence (whole entry): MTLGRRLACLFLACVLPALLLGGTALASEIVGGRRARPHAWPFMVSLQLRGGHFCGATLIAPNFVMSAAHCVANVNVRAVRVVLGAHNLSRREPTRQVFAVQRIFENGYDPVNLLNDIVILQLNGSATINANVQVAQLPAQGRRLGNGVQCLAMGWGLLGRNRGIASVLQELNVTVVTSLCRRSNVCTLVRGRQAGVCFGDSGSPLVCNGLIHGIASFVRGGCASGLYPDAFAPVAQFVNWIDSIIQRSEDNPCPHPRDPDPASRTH
Procedure, shortened: (§1)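 Single-point screen: each enzyme incubated with inhibitor at 37 °C, then residual activity measured. Inhibition below 5% was scored as no inhibition.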

[2] = biological target: Chymotrypsin-like elastase family member 1 (Sus scrofa) (UniProt P00772); experiment: Inhibition of porcine pancreatic elastase at 5 uM after 15 mins; procedure, shortened: as §1
[3] = Inhibition of trypsin at 5 uM after 15 mins; procedure, shortened: as §1
[4] = Ratio of dissociation of enzyme-inhibitor-substrate complex to Ki for chymotrypsin
MCF7 [5] = experiment: Antiproliferative activity against human MCF7 cells after 72 hrs; assay type: functional, cell-based; details: MCF7, 72 h
A549 = experiment: Antiproliferative activity against human A549 cells assessed as growth inhibition at 100 ug/ml after 72 hrs; assay type: functional; details: A549, 72 h
LoVo [6] = experiment: Antiproliferative activity against human multidrug-resistant LoVo cells assessed as growth inhibition at 100 ug/ml after 72 hrs; assay type: functional
LoVo [7] = experiment: Antiproliferative activity against human LoVo cells after 72 hrs; assay type: functional, cell-based
LoVo [8] = experiment: Antiproliferative activity against human LoVo cells assessed as growth inhibition at 100 ug/ml after 72 hrs; assay type: functional
MCF7 [9] = experiment: Antiproliferative activity against human MCF7 cells assessed as growth inhibition at 100 ug/ml after 72 hrs; assay type: functional; details: MCF7, 72 h

Chymotrypsin-like elastase family member 1 (Sus scrofa), sequence (P00772 whole entry): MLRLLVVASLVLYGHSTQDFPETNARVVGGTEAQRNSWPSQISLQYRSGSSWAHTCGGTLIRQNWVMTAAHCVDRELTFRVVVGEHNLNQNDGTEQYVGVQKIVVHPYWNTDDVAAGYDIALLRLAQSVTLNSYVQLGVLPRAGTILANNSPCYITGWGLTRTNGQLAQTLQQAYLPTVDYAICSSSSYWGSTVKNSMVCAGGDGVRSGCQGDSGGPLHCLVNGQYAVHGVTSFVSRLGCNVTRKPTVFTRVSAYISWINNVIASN

| Compound | inhibition [1] | inhibition [2] | inhibition [3] | other results |
| --- | --- | --- | --- | --- |
| Cc1ccc(C)c(OP(=O)(Oc2cc(C)ccc2C)[C@@H](CC(C)C)NC(=O)OCc2ccccc2)c1 | < 5% |  |  |  |
| CSc1ccc(OP(=O)(Oc2ccc(SC)cc2)[C@H](NC(=O)OCc2ccccc2)C(C)C)cc1 |  | < 5% |  |  |
| CCC[C@@H](NC(=O)OCc1ccccc1)P(=O)(Oc1ccc(OC)cc1)Oc1ccc(OC)cc1 | < 5% | < 5% |  |  |
| CCC[C@@H](NC(=O)OCc1ccccc1)P(=O)(Oc1cccc(C)c1C)Oc1cccc(C)c1C | < 5% | < 5% |  |  |
| Cc1ccccc1OP(=O)(Oc1ccccc1C)[C@@H](CC(C)C)NC(=O)OCc1ccccc1 |  | < 5% |  |  |
| CC(C)[C@@H](NC(=O)OCc1ccccc1)P(=O)(Oc1ccc(C(C)(C)CC(C)(C)C)cc1)Oc1ccc(C(C)(C)CC(C)(C)C)cc1 | < 5% | < 5% | < 5% |  |
| CCC(NC(=O)OCc1ccccc1)P(=O)(Oc1ccccc1)Oc1ccccc1 (centres undefined) |  | < 5% |  |  |
| CCC[C@@H](NC(=O)OCc1ccccc1)P(=O)(Oc1cc(C)cc(C)c1C)Oc1cc(C)cc(C)c1C | < 5% | < 5% |  |  |
| COC(=O)c1ccc(OP(=O)(Oc2ccc(C(=O)OC)cc2)[C@H](NC(=O)OCc2ccccc2)C(C)C)cc1 |  | < 5% |  | Ratio [4]: < 50 M⁻¹ s⁻¹; IC50 (MCF7 [5]): 47 mg/L (≈ 84.6 µM); inhibition at 100 µg/mL (A549): 46%; inhibition at 100 µg/mL (LoVo [6]): 54%; IC50 (LoVo [7]): 32 mg/L (≈ 57.6 µM) |
| CCc1ccc(OP(=O)(Oc2ccc(CC)cc2)[C@@H](C)NC(=O)OCc2ccccc2)cc1 |  | < 5% | < 5% |  |
| C[C@@H](NC(=O)OCc1ccccc1)P(=O)(Oc1ccc(C(C)(C)C)cc1)Oc1ccc(C(C)(C)C)cc1 |  |  | < 5% |  |
| CC(C)(C)C(=O)Oc1ccc(S(=O)(=O)Nc2ccccc2C(=O)NCC(=O)O)cc1 [SIVELESTAT] |  |  |  | inhibition at 100 µg/mL (LoVo [8]): 20%; inhibition at 100 µg/mL (MCF7 [9]): 61%; inhibition at 100 µg/mL (LoVo [6]): 15% |
| CCCC[C@@H](NC(=O)OCc1ccccc1)P(=O)(Oc1ccc(SC)cc1)Oc1ccc(SC)cc1 | < 5% | < 5% |  |  |
| CCC[C@@H](NC(=O)OCc1ccccc1)P(=O)(Oc1ccc(C(=O)OC)cc1)Oc1ccc(C(=O)OC)cc1 |  |  |  | Ratio [4]: < 50 M⁻¹ s⁻¹; IC50 (MCF7 [5]): 52 mg/L (≈ 93.6 µM); inhibition at 100 µg/mL (A549): 40%; inhibition at 100 µg/mL (LoVo [6]): 47%; IC50 (LoVo [7]): 47 mg/L (≈ 84.6 µM) |
| CC(C)C[C@@H](NC(=O)OCc1ccccc1)P(=O)(Oc1ccc(Cl)cc1)Oc1ccc(Cl)cc1 |  | < 5% |  |  |
| COC(=O)c1ccc(OP(=O)(Oc2ccc(C(=O)OC)cc2)[C@@H](CC(C)C)NC(=O)OCc2ccccc2)cc1 |  |  |  | inhibition at 100 µg/mL (LoVo [8]): 22%; Ratio [4]: < 50 M⁻¹ s⁻¹; inhibition at 100 µg/mL (A549): 3%; inhibition at 100 µg/mL (MCF7 [9]): 8%; inhibition at 100 µg/mL (LoVo [6]): 6% |
| CCC(NC(=O)OCc1ccccc1)P(=O)(Oc1ccc(C(=O)OC)cc1)Oc1ccc(C(=O)OC)cc1 (centres undefined) |  |  |  | Ratio [4]: 1070 M⁻¹ s⁻¹; inhibition at 100 µg/mL (A549): 31%; inhibition at 100 µg/mL (MCF7 [9]): 49%; inhibition at 100 µg/mL (LoVo [6]): 38%; IC50 (LoVo [7]): 73 mg/L (≈ 135 µM) |
| CCC(NC(=O)OCc1ccccc1)P(=O)(Oc1ccc(C)cc1)Oc1ccc(C)cc1 (centres undefined) | < 5% | < 5% |  |  |
| CSc1ccc(OP(=O)(Oc2ccc(SC)cc2)[C@@H](C)NC(=O)OCc2ccccc2)cc1 |  | < 5% | < 5% |  |
| CC(C)[C@@H](NC(=O)OCc1ccccc1)P(=O)(Oc1ccc(C(C)(C)C)cc1)Oc1ccc(C(C)(C)C)cc1 |  | < 5% | < 5% |  |

| Compound | inhibition [1] | inhibition [2] | inhibition [3] | other results |
| --- | --- | --- | --- | --- |
| COc1ccc(OP(=O)(Oc2ccc(OC)cc2)[C@@H](CC(C)C)NC(=O)OCc2ccccc2)cc1 | < 5% |  |  |  |
| CSc1ccc(OP(=O)(Oc2ccc(SC)cc2)[C@@H](CC(C)C)NC(=O)OCc2ccccc2)cc1 |  | < 5% |  |  |
| CCC(NC(=O)OCc1ccccc1)P(=O)(Oc1ccc(C)c(C)c1)Oc1ccc(C)c(C)c1 (centres undefined) | < 5% | < 5% |  |  |
| CCc1ccc(OP(=O)(Oc2ccc(CC)cc2)C(CC)NC(=O)OCc2ccccc2)cc1 (centres undefined) |  | < 5% |  |  |
| CCCC[C@@H](NC(=O)OCc1ccccc1)P(=O)(Oc1ccccc1)Oc1ccccc1 |  | < 5% | < 5% |  |
| COc1ccc(OP(=O)(Oc2ccc(OC)cc2)[C@H](NC(=O)OCc2ccccc2)C(C)C)cc1 |  |  | < 5% |  |
| COC(=O)c1ccc(OP(=O)(Oc2ccc(C(=O)OC)cc2)[C@@H](C)NC(=O)OCc2ccccc2)cc1 |  |  |  | Ratio [4]: 1530 M⁻¹ s⁻¹; IC50 (MCF7 [5]): 40 mg/L (≈ 75.8 µM); inhibition at 100 µg/mL (A549): 25%; inhibition at 100 µg/mL (LoVo [6]): 46%; IC50 (LoVo [7]): 47 mg/L (≈ 89.1 µM) |
| Cc1ccc(C)c(OP(=O)(Oc2cc(C)ccc2C)[C@H](NC(=O)OCc2ccccc2)C(C)C)c1 | < 5% | < 5% | < 5% |  |
| CCC[C@@H](NC(=O)OCc1ccccc1)P(=O)(Oc1cc(C)c(C)c(C)c1)Oc1cc(C)c(C)c(C)c1 | < 5% | < 5% | < 5% |  |
| CCC(NC(=O)OCc1ccccc1)P(=O)(Oc1ccc(C(C)(C)C)cc1)Oc1ccc(C(C)(C)C)cc1 (centres undefined) | < 5% | < 5% |  |  |
| CCCC[C@@H](NC(=O)OCc1ccccc1)P(=O)(Oc1ccc(C(C)(C)C)cc1)Oc1ccc(C(C)(C)C)cc1 |  |  | < 5% |  |
| C[C@@H](NC(=O)OCc1ccccc1)P(=O)(Oc1ccccc1)Oc1ccccc1 |  | < 5% | < 5% |  |
| CCC(NC(=O)OCc1ccccc1)P(=O)(Oc1ccc(Cl)cc1)Oc1ccc(Cl)cc1 (centres undefined) |  |  |  | Ratio [4]: < 50 M⁻¹ s⁻¹ |
| CCc1ccc(OP(=O)(Oc2ccc(CC)cc2)[C@H](NC(=O)OCc2ccccc2)C(C)C)cc1 |  |  | < 5% |  |
| CC(C)c1ccc(OP(=O)(Oc2ccc(C(C)C)cc2)[C@H](NC(=O)OCc2ccccc2)C(C)C)cc1 | < 5% | < 5% | < 5% |  |
| CC(C)c1ccc(OP(=O)(Oc2ccc(C(C)C)cc2)[C@@H](C)NC(=O)OCc2ccccc2)cc1 |  | < 5% | < 5% |  |
| CCC(NC(=O)OCc1ccccc1)P(=O)(Oc1ccc(C(C)C)cc1)Oc1ccc(C(C)C)cc1 (centres undefined) |  |  | < 5% |  |
| CC(C)[C@@H](NC(=O)OCc1ccccc1)P(=O)(Oc1ccccc1)Oc1ccccc1 | < 5% | < 5% | < 5% |  |
| CC(C)[C@@H](NC(=O)OCc1ccccc1)P(=O)(Oc1ccc(S(C)(=O)=O)cc1)Oc1ccc(S(C)(=O)=O)cc1 |  |  |  | inhibition at 100 µg/mL (LoVo [8]): 15%; Ratio [4]: 707 M⁻¹ s⁻¹; inhibition at 100 µg/mL (A549): 5%; inhibition at 100 µg/mL (MCF7 [9]): 19% |
| CCCC[C@@H](NC(=O)OCc1ccccc1)P(=O)(Oc1ccc(C(=O)OC)cc1)Oc1ccc(C(=O)OC)cc1 |  |  |  | Ratio [4]: < 50 M⁻¹ s⁻¹ |
